Source: ChEMBL document CHEMBL1137710, “Synthesis and in vitro antitumor activity of new quinoxaline derivatives” (2009)

How the values were obtained:
Format in all cases: functional
NCI-H23 = assay: Growth inhibition of human NCI-H23 cells after 48 hrs by sulforhodamine B assay; conditions: NCI-H23, 48 h
In short: (§1)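 NCI 60-human-tumor-cell-line panel, with compounds tested over a 5-log dose range. Values are taken from dose-response curves as log10 molar concentrations: GI50 is 50% net growth inhibition, TGI is total growth inhibition, and LC50 is 50% net cell death.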

786-0 = assay: Growth inhibition of human 786-0 cells after 48 hrs by sulforhodamine B assay; conditions: 786-0, 48 h; in short: as §1
OVCAR-5 = assay: Growth inhibition of human OVCAR5 cells after 48 hrs by sulforhodamine B assay; conditions: OVCAR-5, 48 h; in short: as §1
SW-620 = assay: Growth inhibition of human SW620 cells after 48 hrs by sulforhodamine B assay; conditions: SW-620, 48 h
In short: (§2)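 Run in the NCI 60-human-tumour-cell-line panel, tested over a 5-log dose range. Dose–response curves gave three values per cell line, each as a log10 molar concentration: GI50 (50% inhibition of net cell growth), TGI (total inhibition of net growth) and LC50 (50% net cell death). The mean graph midpoint is the arithmetic mean over all lines, with insensitive lines entered at the highest concentration tested.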

SK-MEL-28 = assay: Growth inhibition of human SK-MEL-28 cells after 48 hrs by sulforhodamine B assay; conditions: SK-MEL-28, 48 h; in short: as §1
OVCAR-4 = assay: Growth inhibition of human OVCAR4 cells after 48 hrs by sulforhodamine B assay; conditions: OVCAR-4, 48 h; in short: as §1
SF-268 [1] = assay: Growth inhibition of human SF268 cells after 48 hrs by sulforhodamine B assay; conditions: SF-268, 48 h; in short: as §1
[2] = Growth inhibition of human Hs 578T cells after 48 hrs by sulforhodamine B assay; in short: as §1
U-251 = assay: Growth inhibition of human U251 cells after 48 hrs by sulforhodamine B assay; conditions: U-251, 48 h; in short: as §2
NCI-H322M = assay: Growth inhibition of human NCI-H322M cells after 48 hrs by sulforhodamine B assay; in short: as §1
MDA-MB-435 = assay: Growth inhibition of human MDA-MB-435 cells after 48 hrs by sulforhodamine B assay; conditions: MDA-MB-435, 48 h; in short: as §1
K562 = assay: Growth inhibition of human K562 cells after 48 hrs by sulforhodamine B assay; conditions: K562, 48 h; in short: as §1
SF-295 = assay: Growth inhibition of human SF295 cells after 48 hrs by sulforhodamine B assay; conditions: SF-295, 48 h; in short: as §1
[3] = Growth inhibition of human […] cells after 48 hrs by sulforhodamine B assay; in short: as §1
NCI/ADR-RES = assay: Growth inhibition of human NCI/ADR-RES cells after 48 hrs by sulforhodamine B assay; in short: as §1
SF-268 [4] = assay: Anticancer activity against human SF268 cells assessed as cell growth at 100 uM after 48 hrs by sulforhodamine B assay; conditions: SF-268, 48 h, read-out: Activity
RXF 393 = assay: Growth inhibition of human RXF393 cells after 48 hrs by sulforhodamine B assay; conditions: RXF 393, 48 h; in short: as §1
MCF7 = assay: Anticancer activity against human MCF7 cells assessed as cell growth at 100 uM after 48 hrs by sulforhodamine B assay; conditions: MCF7, 48 h, read-out: Activity
COLO 205 = assay: Growth inhibition of human COLO205 cells after 48 hrs by sulforhodamine B assay; conditions: COLO 205, 48 h; in short: as §1
SK-MEL-5 = assay: Growth inhibition of human SK-MEL-5 cells after 48 hrs by sulforhodamine B assay; conditions: SK-MEL-5, 48 h; in short: as §1
HCT-116 = assay: Growth inhibition of human HCT116 cells after 48 hrs by sulforhodamine B assay; conditions: HCT-116, 48 h; in short: as §1
LOX IMVI = assay: Growth inhibition of human LOXIMVI cells after 48 hrs by sulforhodamine B assay; in short: as §1
M14 = assay: Growth inhibition of human M14 cells after 48 hrs by sulforhodamine B assay; conditions: M14, 48 h; in short: as §1
MDA-MB-231 = assay: Growth inhibition of human MDA-MB-231 cells after 48 hrs by sulforhodamine B assay; conditions: MDA-MB-231, 48 h; in short: as §1
CAKI-1 = assay: Growth inhibition of human Caki1 cells after 48 hrs by sulforhodamine B assay; conditions: CAKI-1, 48 h; in short: as §1
OVCAR-3 = assay: Growth inhibition of human OVCAR-3 cells after 48 hrs by sulforhodamine B assay; conditions: OVCAR-3, 48 h; in short: as §1
SK-MEL-2 = assay: Growth inhibition of human SK-MEL-2 cells after 48 hrs by sulforhodamine B assay; conditions: SK-MEL-2, 48 h; in short: as §1
SNB-19 = assay: Growth inhibition of human SNB19 cells after 48 hrs by sulforhodamine B assay; conditions: SNB-19, 48 h; in short: as §2
NCI-H522 = assay: Growth inhibition of human NCI-H522 cells after 48 hrs by sulforhodamine B assay; conditions: NCI-H522, 48 h; in short: as §1
UACC-62 = assay: Growth inhibition of human UACC62 cells after 48 hrs by sulforhodamine B assay; conditions: UACC-62, 48 h; in short: as §2
[5] = read-out: pLC50 (the source's name) (converted)

Structure (SMILES): Nc1cc(N)c2nc(-c3ccccc3)c(Sc3ccc(Cl)c(Cl)c3)nc2c1
- GI50 (NCI-H23): 12.6 µM
- LC50 (50% net cell kill concentration) (NCI-H23): 95.5 µM
- TGI (NCI-H23; read-out: pTGI (converted)): 34.7 µM
- GI50 (786-0): 23.4 µM
- CC50 (786-0; [5]): > 100 µM
- TGI (786-0; read-out: pTGI (converted)): 61.7 µM
- GI50 (OVCAR-5): 38.9 µM
- CC50 (OVCAR-5; [5]): 91.2 µM
- TGI (OVCAR-5; read-out: pTGI (converted)): 58.9 µM
- GI50 (SW-620): 20.9 µM
- CC50 (SW-620; [5]): > 100 µM
- TGI (SW-620; read-out: pTGI (converted)): 83.2 µM
- GI50 (SK-MEL-28): 13.8 µM
- CC50 (SK-MEL-28; [5]): > 100 µM
- TGI (SK-MEL-28; read-out: pTGI (converted)): 57.5 µM
- GI50 (OVCAR-4): 20 µM
- CC50 (OVCAR-4; [5]): > 100 µM
- TGI (OVCAR-4; read-out: pTGI (converted)): > 100 µM
- GI50 (SF-268 [1]): 13.8 µM
- LC50 (SF-268 [1]): > 100 µM
- TGI (SF-268 [1]; read-out: pTGI (converted)): 51.3 µM
- GI50 [2]: 30.2 µM
- CC50 [2, 5]: > 100 µM
- TGI ([2]; read-out: pTGI (converted)): > 100 µM
- GI50 (U-251): 10.2 µM
- LC50 (50% net cell kill) (U-251): > 100 µM
- TGI (U-251; read-out: pTGI (converted)): > 100 µM
- GI50 (NCI-H322M): 7.08 µM
- LC50 (NCI-H322M): > 100 µM
- TGI (NCI-H322M; read-out: pTGI (converted)): 35.5 µM
- GI50 (MDA-MB-435): 18.2 µM
- CC50 (MDA-MB-435; [5]): > 100 µM
- TGI (MDA-MB-435; read-out: pTGI (converted)): 60.3 µM
- GI50 (K562): 15.8 µM
- LC50 (K562): > 100 µM
- TGI (K562; read-out: pTGI (converted)): > 100 µM
- GI50 (SF-295): 17.8 µM
- LC50 (50% net cell kill) (SF-295): > 100 µM
- TGI (SF-295; read-out: pTGI (converted)): 60.3 µM
- GI50 [3]: 3.8 µM
- LC50 [3]: > 100 µM
- TGI ([3]; read-out: pTGI (converted)): 31.6 µM
- GI50 (NCI/ADR-RES): 19.1 µM
- CC50 (NCI/ADR-RES; [5]): > 100 µM
- TGI (NCI/ADR-RES; read-out: pTGI (converted)): 60.3 µM
- growth at 100 µM (SF-268 [4]): 11%
- GI50 (RXF 393): 12.3 µM
- CC50 (RXF 393; [5]): 60.3 µM
- TGI (RXF 393; read-out: pTGI (converted)): 26.9 µM
- growth at 100 µM (MCF7): 12%
- GI50 (COLO 205): 10.7 µM
- LC50 (50% net cell kill) (COLO 205): > 100 µM
- TGI (COLO 205; read-out: pTGI (converted)): 33.9 µM
- GI50 (SK-MEL-5): 21.4 µM
- CC50 (SK-MEL-5; [5]): > 100 µM
- TGI (SK-MEL-5; read-out: pTGI (converted)): 95.5 µM
- GI50 (HCT-116): 9.33 µM
- LC50 (concentration causing 50% net cell death) (HCT-116): > 100 µM
- TGI (HCT-116; read-out: pTGI (converted)): 47.9 µM
- GI50 (LOX IMVI): 7.41 µM
- LC50 (LOX IMVI): 72.4 µM
- TGI (LOX IMVI; read-out: pTGI (converted)): 24.5 µM
- GI50 (M14): 32.4 µM
- CC50 (M14; [5]): > 100 µM
- TGI (M14; read-out: pTGI (converted)): > 100 µM
- GI50 (MDA-MB-231): 16.6 µM
- CC50 (MDA-MB-231; [5]): > 100 µM
- TGI (MDA-MB-231; read-out: pTGI (converted)): 53.7 µM
- GI50 (CAKI-1): 15.1 µM
- CC50 (CAKI-1; [5]): 89.1 µM
- TGI (CAKI-1; read-out: pTGI (converted)): 37.2 µM
- GI50 (OVCAR-3): 11.7 µM
- CC50 (OVCAR-3; [5]): > 100 µM
- TGI (OVCAR-3; read-out: pTGI (converted)): 46.8 µM
- GI50 (SK-MEL-2): 6.17 µM
- CC50 (SK-MEL-2; [5]): > 100 µM
- TGI (SK-MEL-2; read-out: pTGI (converted)): 30.9 µM
- GI50 (SNB-19): 17 µM
- LC50 (SNB-19): > 100 µM
- TGI (SNB-19; read-out: pTGI (converted)): 57.5 µM
- GI50 (NCI-H522): 7.59 µM
- LC50 (NCI-H522): > 100 µM
- TGI (NCI-H522; read-out: pTGI (converted)): 33.9 µM
- GI50 (UACC-62): 6.76 µM
- CC50 (UACC-62; [5]): > 100 µM
- TGI (UACC-62; read-out: pTGI (converted)): 42.7 µM
